# ABCG2 block – inhibitors of human ABCG2 transporter, ABCB1 counter-screen; AID 1325; Q9UNQ0; IgMXP3 cells, JC-1 efflux, flow cytometry; inhibition, % at 6.6 µM; 190,000 tested, 0.1% active;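 active = inhibition above 80%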
# Target sequence (Q9UNQ0 whole entry, looked up): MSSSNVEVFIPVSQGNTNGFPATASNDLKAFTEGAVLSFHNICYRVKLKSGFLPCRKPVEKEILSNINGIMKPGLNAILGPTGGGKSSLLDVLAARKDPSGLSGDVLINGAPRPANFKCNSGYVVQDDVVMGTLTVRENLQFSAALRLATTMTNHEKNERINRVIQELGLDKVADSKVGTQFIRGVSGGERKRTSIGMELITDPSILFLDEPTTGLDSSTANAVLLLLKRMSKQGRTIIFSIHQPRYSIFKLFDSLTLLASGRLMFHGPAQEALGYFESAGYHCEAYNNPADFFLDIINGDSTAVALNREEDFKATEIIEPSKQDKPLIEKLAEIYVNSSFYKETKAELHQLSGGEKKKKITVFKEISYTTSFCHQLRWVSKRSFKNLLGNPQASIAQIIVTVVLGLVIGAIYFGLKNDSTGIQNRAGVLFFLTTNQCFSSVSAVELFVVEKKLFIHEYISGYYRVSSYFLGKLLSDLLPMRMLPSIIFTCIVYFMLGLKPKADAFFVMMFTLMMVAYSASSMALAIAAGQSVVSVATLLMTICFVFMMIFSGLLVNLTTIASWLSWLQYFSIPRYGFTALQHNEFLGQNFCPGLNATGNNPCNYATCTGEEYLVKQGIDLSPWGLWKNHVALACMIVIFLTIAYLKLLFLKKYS
#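 Measure – % inhibition of efflux relative to nicardipine and DMSO · Test system – ABCG2 IgMXP3 and barcoded ABCB1 CCRF-Adr cell mix · Control set – nicardipine as high control, DMSO as low control · Compound – one concentration, 6.6 µM final · Signal – flow cytometry of retained JC-1 fluorescence · Timing – 10 min exposure at 25 °C with rotation, no wash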
# ABCB1 block – inhibitors of human ABCB1 transporter, ABCG2 counter-screen. P08183. CCRF-Adr cells, JC-1 efflux, flow cytometry. inhibition, % at 6.6 µM. 190,000 tested, 0.067% active. AID 1326; in the data active = inhibition above about 40%;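 note: higher value means more JC-1 retained so stronger ABCB1 efflux block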
# Autophagy mod – modulators of autophagy | MEF GFP-LC3 puncta imaging; test concentration mostly 10 µM | calls only at 10 µM (by protocol) | 190,000 tested, 0.98% active | AID 463193;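 active = percentage of spot-positive cells more than 3 SD above its plate mean, without a fluorescence outlier flag or 80% toxicity; inconclusive = no clear call, values can overlap the other calls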
# SDO1 yeast rescue – sdo1-depleted yeast growth rescue; 140,000 tested, 0.21% active; S. cerevisiae sdo1-depleted JHY4D growth rescue, OD600 30 h; active compounds read high; pdr5 snq2 efflux-pump mutant strain; z-score at 10 µM;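 active = z-score above 3 at both the 24 hr and the 30 hr optical density reads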
# Insulin prom up – MIN6 insulin promoter up-regulation. MIN6 insulin promoter-GFP reporter, high-content imaging; active compounds read high. z-score at 5 µM. 190,000 tested, 0.3% active. AID 1625;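 active = z-score above 3 at 5 µM with at least 500 cells counted in the well; inconclusive = wells under 500 cells, flagged as cytotoxic or low count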
# ROMK primary – modulates human ROMK potassium channel activity; P48048; Tet-inducible ROMK, thallium flux fluorescence; actives lie on both sides; B-score at 10 µM; 130,000 tested, 2% active; AID 1918;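 active = signal ratio slope over the read window, or its plate-corrected B-score, at least 3 SD from the plate mean, either direction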;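 note: B-score of the F/F0 ratio slope over 7 to 12 s after thallium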
# Numbers stand for hits; . = inactive; ? = inconclusive; / = no result given; + = active, no number. Sampled rows, rich in hits. Any-hit rate of the full collection: about 2.3%.
SMILES,ABCG2 block,ABCB1 block,Autophagy mod,SDO1 yeast rescue,Insulin prom up,ROMK primary
Cc1ccc(C=Nc2ccccc2C(=O)Nc2ccccc2)cc1,.,.,.,.,.,.
O=C(NCC1CCCO1)C(c1ccccn1)N(Cc1ccccc1Cl)C(=O)CN1C(=O)c2ccccc2S1(=O)=O (stereo not drawn),.,.,+,/,/,.
CC(C)(C)OC(=O)NCc1n[nH]c(=S)n1C1CC1,/,/,/,/,.,.
CCSc1ncc(/C=N/Nc2ccccc2)n1C,.,.,.,.,.,/
CCC(c1nnnn1C1CCCC1)N1CCN(c2cccc(OC)c2)CC1 (stereo not drawn),.,.,.,/,/,.
CCC(C(=O)OCC(=O)Nc1cccc(S(=O)(=O)NC2=NCCCCC2)c1)c1ccccc1 (stereo not drawn),.,.,.,/,3.98,.
Nn1c(SCc2ccc(F)cc2)nnc1-c1ccncc1,/,/,/,/,.,/
CCCNC(=O)Cn1c(-c2ccc(F)cc2)cc(C(=O)OCC)c1C,.,.,+,/,/,/
CCOC(=O)c1sc(NC(=O)CSc2nnnn2-c2ccccc2)nc1C,.,.,.,.,.,/
CCN(CC)C(=S)NC(=O)c1ccc(OC)c(Br)c1,.,.,.,.,/,4.6
Clc1ccc(-n2nnnc2Sc2ncnc3sccc23)cc1,/,/,+,/,/,/
CCC(C)(C)c1ccc(OCCCC[n+]2ccccc2)c(C(C)(C)CC)c1,.,.,.,/,?,-3.7
COc1ccc(C(=O)NNC2=Nc3cccc4cccc2c34)cc1,.,.,+,/,.,.
COC(=O)c1ccc(-c2ccc(/C=N/NC(=O)CC3(C)OCCCO3)o2)cc1,.,.,.,/,/,.
CCN(CC)c1ccc(/C=C2\C(=O)c3ccc(C(=O)O)cc3C2=O)cc1,134.6,88.2,.,.,.,/
Cc1cc(/C=N/NC(N)=S)c(C)n1-c1ccc(Cl)c(Cl)c1,.,.,.,.,.,.
C=CCn1c(=S)[nH]c2ccccc2c1=O,.,.,.,.,/,.
c1ccc2c(c1)c1c3n2CCNC3CCC1 (stereo not drawn),.,.,.,.,.,/
CCCc1nn(C)c2c(=O)[nH]c(-c3cc(S(=O)(=O)NC)ccc3OCC)nc12,/,/,/,/,.,/
COc1cc(C(=O)N2CCc3ccccc32)ccc1OCc1c(C)noc1C,/,/,/,/,.,/
O=C(Cn1c(NCCO)nc2ccccc21)NCCc1ccccc1,.,.,.,.,.,.
N=c1c2c(n(Cc3ccc([N+](=O)[O-])cc3)c3c1CCC3)CCCC2,.,.,+,/,.,.
CCCCCn1nc(-c2ccccc2)c2nc3ccccc3nc21,.,.,+,.,/,/
CCN(CC)CCCNc1oc(-c2ccccc2[N+](=O)[O-])nc1C#N,/,/,/,/,.,/
CCC(CC)C(=O)Nc1cccc(/C(C)=N\NC(=O)c2ccc(C)s2)c1,.,.,.,.,.,/
SMILES,ABCG2 block,ABCB1 block,Autophagy mod,SDO1 yeast rescue,Insulin prom up,ROMK primary
Cc1cccc(OCCCC(=O)Nc2nc3ccccc3[nH]2)c1,.,.,+,/,.,.
C/C(=N\NC(=S)Nc1cc(S(=O)(=O)N2CCOCC2)ccc1Cl)c1ccc(N2CCOCC2)cc1,/,/,/,/,.,/
CCCn1nc(-c2ccccc2)c2nc3ccccc3nc21,.,.,+,.,.,/
CCn1c(CNc2ccccc2Cl)nnc1SCC(=O)OC1CCCCC1,.,.,.,.,.,.
CCc1ccc(NC(=O)CSc2nc3ccccc3c(=O)n2CCCN2CCC(C)CC2)cc1,.,.,.,/,.,.
Nc1nonc1C(=O)NCCNCc1ccccc1OCc1ccccc1F,.,.,.,.,.,/
CC1CCN(c2nc(N3CCCCC3)nc(N3CCCCC3)n2)CC1,.,.,.,/,.,/
O=S(=O)(NCC1CCCO1)c1ccc(-c2ccc(Cl)cc2)cc1 (stereo not drawn),.,.,+,/,.,.
CCN(CC)CCOc1ccc2c(c1)C(=NO)c1cc(OCCN(CC)CC)ccc1-2,.,.,+,.,.,/
CCOC(=O)N1CCC(N(CCOC)C(=O)Nc2ccc(Cl)c(Cl)c2)CC1,.,.,+,.,.,.
O=C(CN1CCN(c2nc(-c3ccccc3)cs2)CC1)NNC(=O)c1ccc(Br)cc1,.,.,.,.,.,/
O=C(NC1CCCCCC1)C1CCN(S(=O)(=O)N2CCC3(CC2)OCCO3)CC1,.,.,+,.,.,/
Cn1ncc(C(=O)Nc2ccc(Cl)cc2)c1C(F)(F)F,/,/,/,/,.,/
CC1(C)Cc2c(ccc3ccccc23)C(c2cc3ccccc3oc2=O)=N1,.,.,.,.,4.2,/
CCc1ccc2c(c1)cc(CN(C(=S)Nc1ccccc1)C1CC1)c1nnnn12,.,.,+,.,.,/
COc1cc([C@@H]2[C@H]3CN(C)CC=C3C(C#N)=C(N)C2(C#N)C#N)cc2c1OCO2,.,.,+,.,/,.
CCN(CC)CCCOC(=O)c1ccc(OC)cc1O,.,.,.,/,.,.
CCOC(=O)c1ccc(NC(=O)Cn2ncc(Cl)c(Cl)c2=O)cc1,.,.,+,.,?,.
COc1ccc(Nc2nc3cc(C)ccc3cc2C#N)c(OC)c1,.,.,+,/,.,.
CN(C)c1ccc(N=C/C=C2\N(C)c3ccccc3C2(C)C)cc1,.,.,.,.,/,/
CCCCSc1nnc(CCNC(=O)OC(C)(C)C)o1,/,/,/,/,.,/
COc1ccccc1NC(=O)Cn1c2ccccc2c2nc3n(c(=O)c21)CCS3,.,.,.,/,.,.
CCC(/C=C1\Sc2ccc(OC)cc2N1CC)=C\c1sc2ccc(OC)cc2[n+]1CCCS(=O)(=O)[O-],.,.,.,/,.,.
CCCCOc1ccc2ccccc2c1C=O,.,.,+,.,.,/
O=C(CSc1cccc[n+]1[O-])Nc1ccc([N+](=O)[O-])cc1Cl,.,.,.,/,.,.
CCN(CC)c1ccc(/C=C(/C#N)c2nc3ccccc3[nH]2)c(OC(C)C)c1,.,.,+,.,/,/
S=C(Nc1ccccc1)N1CCn2c(nc3ccccc32)C1,.,.,.,/,.,.
COc1ccc(-c2c(C(F)(F)F)oc3c(CN4CCN(C)CC4)c(O)ccc3c2=O)cc1,.,.,.,.,.,/

# Screening data as filed in PubChem.
